Test results from ChEMBL document CHEMBL3797182, “In vitro evaluation of imidazo[4,5-c]quinolin-2-ones as gametocytocidal antimalarial agents” (Bioorg Med Chem Lett, 2016).

Assays:
[1] = tested on: Plasmodium falciparum; experiment: Gametocytocidal activity against Plasmodium falciparum after 72 hrs by Alamar Blue assay; assay type: functional, organism-based
[2] = tested on: Plasmodium falciparum; experiment: Gametocytocidal activity against chloroquine-sensitive late gametocytic stage (III to V) of Plasmodium falciparum 3D7 after 72 hrs by Alamar Blue assay; assay type: functional, organism-based; settings: 3D7, 72 h
Method in brief: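 Late-stage (III–V) P. falciparum 3D7 gametocytes. AlamarBlue redox indicator reads cytosolic metabolic activity as a measure of gametocyte viability. 1536-well format, 11-point dose-response, duplicates. Torin 2 positive control, DMSO negative control.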

[3] = tested on: Plasmodium falciparum; experiment: Selectivity ratio of IC50 for chloroquine-sensitive late gametocytic stage (III to V) of Plasmodium falciparum 3D7 to IC50 for chloroquine-sensitive asexual blood stage of Plasmodium falciparum 3D7; assay type: functional
[4] = tested on: Plasmodium falciparum; experiment: Antimalarial activity against chloroquine-sensitive asexual blood stage of Plasmodium falciparum 3D7 infected in RBC after 72 hrs by SYBR Green assay; assay type: functional, organism-based; settings: 3D7, 72 h
Method in brief: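 Asexual blood-stage P. falciparum 3D7 (chloroquine-sensitive) parasites. 1536-well format, 11-point dose-response, duplicate tests. Torin 2 served as positive control and DMSO as negative control.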

[5] = tested on: HepG2; experiment: Cytotoxicity against human HepG2 cells assessed as cell viability after 24 hrs; assay type: cell-based; settings: HepG2, 24 h
Method in brief: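 HepG2 cell viability as general cytotoxicity. 1536-well, 11-point dose-response in duplicate, top concentration 46 μM. Torin 2 positive control, DMSO negative control.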

| SMILES | IC50 [1] [nM] | IC50 [2] [nM] | Ratio IC50 [3] | IC50 [4] [nM] | IC50 [5] [nM] |
| --- | --- | --- | --- | --- | --- |
| Nc1ccc(-c2ccc3ncc4ccc(=O)n(-c5cccc(C(F)(F)F)c5)c4c3c2)cn1 | 8 |  |  |  |  |
| O=c1[nH]c2cnc3ccc(-c4ccc(Cl)cc4)cc3c2n1-c1cccc(C(F)(F)F)c1 |  | 3560 | 1 | 1690 | > 45000 |
